Bioassay records from PubChem BioAssay.
MC4R antagonist: MC4R antagonists of cAMP signaling, primary screen, cell-based, TR-FRET, antagonist arm of biased-ligand search. Melanocortin receptor 4 (Homo sapiens), P32245. MC4R-expressing cells, MTII-stimulated cAMP, LANCE TR-FRET. inhibition, % at 6.5 µM. 360,000 tested, 0.48% active. AID 540295, 2011;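 active means inhibition above its plate's cutoff, the mean of tested wells on that plate plus 3 SD, cut at about 29% in these data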;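 further: 0% = Melanotan II alone and 100% = Melanotan II plus saturating MCL0020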
Target sequence (P32245 whole entry, looked up): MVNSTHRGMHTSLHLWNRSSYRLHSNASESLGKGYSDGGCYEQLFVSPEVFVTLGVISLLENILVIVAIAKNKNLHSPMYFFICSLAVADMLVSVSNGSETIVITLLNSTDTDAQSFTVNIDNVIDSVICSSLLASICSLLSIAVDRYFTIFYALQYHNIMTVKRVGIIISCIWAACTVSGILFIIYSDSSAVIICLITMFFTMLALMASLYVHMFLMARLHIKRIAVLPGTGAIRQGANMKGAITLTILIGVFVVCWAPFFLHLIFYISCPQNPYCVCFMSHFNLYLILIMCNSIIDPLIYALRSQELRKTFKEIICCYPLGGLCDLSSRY
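Assay system: human MC4R-expressing U2OS cells; reagent: Melanotan II stimulation of cells; dosing: 6.5 µM single dose; timing: compound 30 min, challenge 1 h, detection 1 h; signal: TR-FRET cAMP assay; replicates: one well per compound, no replicates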
Exocytosis inh: LAMP-1 surface exposure blockers, TALL-104 cells – cell-based, flow cytometry, MLPCN library, primary screen; TALL-104 LAMP-1 surface exposure; cells stimulated with thapsigargin and PMA; inhibition, % at 10 µM; 360,000 tested, 0.66% active; AID 651702, 2012;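 active means inhibition above about 55%, limit read from the data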
EP2 mod: EP2 receptor modulators, cAMP readout, primary screen, cell-based, HTRF cAMP, PGE2 stimulation; Prostaglandin E2 receptor EP2 subtype (Homo sapiens), P43116; EP2-expressing cells, cAMP HTRF FRET, PGE2 co-stimulation; induction, % at 25 µM; 260,000 tested, 0.83% active;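 active means compounds whose cAMP rise, as percent of the full-agonist control response, exceeds 60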;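 further: rat C6 glioma line stably carrying human EP2 under a CMV promoter; the protocol text gives 20 µM as final concentration; 100% = response of wells given 1 µM PGE2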
MC4R ag barr: MC4R agonists recruiting beta-arrestin, primary screen, cell-based, luminescence, agonist arm of biased-ligand search; AID 540308, 2011; U2OS MC4R beta-arrestin complementation; percent of melanotan II response, DMSO zero; Melanocortin receptor 4 (Homo sapiens), P32245; activation, % at 8.9 µM; 360,000 tested, 0.98% active;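 active means activation above a per-plate cutoff, the mean activation of sample wells on that plate plus 3 SD, cut at about 8% in these data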
T cell modulator: modulators of CD8 T cell-vesicle binding, primary screen, mouse 2C CD8+ T cells, flow cytometry; 2C CD8+ T cell-vesicle binding; stronger effect = lower value; AID 2052, 2009; 330,000 tested, 0.068% active; response (vesicle binding), % at 7 µM;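 active means response, share of CD8 T cells binding vesicles, and their 90th percentile fluorescence all below set limits, cut at about 80% in these data, passing the limit was not always enough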;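 further: values below 100% mean blocked vesicle binding to the CD8+ T cells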
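Benchmarks: naked versus QL9-loaded vesicles / Assay system: purified 2C TCR transgenic mouse naive CD8+ T cells / Technique: high-throughput flow cytometry with anti-B7-1 and anti-CD8 staining / Timing: Cell–vesicle co-incubation 1.5 h at 37 °C, staining 20 min on ice / Read-out: percent CD8+ FL2 mean versus row control / Probe or stimulus: QL9-loaded Drosophila micro-vesicles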
PGE2 EP2 inh: human EP2 receptor antagonists, primary screen, TR-FRET cAMP, C6 glioma cells; Prostaglandin E2 receptor EP2 subtype (Homo sapiens), P43116; C6 glioma cells expressing human EP2; cells stimulated with saturating PGE2; inhibition, % at 25 µM; 260,000 tested, 0.52% active;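 active means percent inhibition above 40 after rounding to a whole number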;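 further: rat C6 glioma host cells with rolipram phosphodiesterase inhibitor present; the protocol text gives 20 µM as final concentration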
* hit, by the source's call; u = inconclusive; x = no result given; ! = a repeat was not active. Sampled rows, rich in hits. Any-hit rate of the full collection: about 2.6%.

SMILES	MC4R antagonist	Exocytosis inh	EP2 mod	MC4R ag barr	T cell modulator	PGE2 EP2 inh
O=C(c1cc(S(=O)(=O)N2CCOCC2)ccc1F)N1CCN(Cc2ccccc2)CC1	8	2	-4	-2	319	5
COc1cc(/C=C(/C#N)c2nc3ccccc3[nH]2)ccc1Oc1ncccc1[N+](=O)[O-]	8	4	-49	14*	326	10
Cc1ccc(C(C(=O)NC2CCCCC2)N(C(=O)Cc2c[nH]c3ccccc23)C2CC2)o1 (configuration not stated)	x	x	25	x	x	6
CCOc1ccc(NS(=O)(=O)c2cc(OC)ccc2OC)cc1	-5	1	-32	2	165	-4
CCOC(=O)c1cnc(-n2nc(C)cc2C)nc1Nc1ccc(N(C)C)cc1	2	0	62*	-2	211	7
CC1CCCC(C)N1C(=O)Cc1ccccc1 (configuration not stated)	-4	3	15	0	x	-3
CC(=O)Nc1cccc(-c2cc(NC=O)c3ncc(-c4cccc(C(C)=O)c4)n3c2)c1	-16	-12	x	5	x	x
Cc1noc(C)c1CSc1ncnc2ccccc12	-9	-2	19	1	150	12
CC(C)N1CCc2c(sc(NC(=O)c3nc4ccccc4s3)c2C(N)=O)C1	-4	13	-37	-3	288	3
CN1C(=O)/C(=N/OC(=O)c2ccccc2)c2ccccc21	-7	87*	32	-1	134	8
Cc1ccc(CNC(=O)C2CCCN(C(=O)N(C)C)C2)cc1 (configuration not stated)	-1	2	1	-1	283	7
N#Cc1cn(Cc2ccc(Cl)cc2)c2ccccc12	x	x	67*	x	x	15
CCC(=O)Nc1cccc(NC(=O)c2ccc([N+](=O)[O-])o2)c1	x	x	-101	x	x	98*
Cc1ccc(N(NC(=O)C(O)(c2ccccc2)c2ccccc2)C(=O)CCl)cc1	27	13	20	10*	192	6
O=[N+]([O-])c1ccc2c(c1)Cc1cc(N=Cc3ccc4c(c3)OCO4)ccc1-2	x	x	-26	x	x	51*
NC(N)=NN=C(c1ccc(F)cc1)c1ccc(C(F)(F)F)cc1	-16	57*	x	-2	x	x
O=C(COC(=O)CCc1c[nH]c2ccccc12)Nc1ccc([N+](=O)[O-])cc1	27	-2	-78	8.6*	147	2
Cc1ccc(C(=O)Nc2ccc(Cl)cn2)cc1	2	-2	11	2	222	4
CC1C(=O)N(Cc2ccccc2F)c2ccccc2N1C(=O)c1c(F)cccc1F (configuration not stated)	6	35	x	0	63	x
CCn1c(SCC(=O)c2ccc3c(c2)Cc2ccccc2-3)nnc1-c1ccc(N)cc1	7	0	-46	11*	256	12
CC1(C)c2ssc(=S)c2-c2ccccc2N1C(=O)Cc1ccc(F)cc1	x	x	22	x	x	14
Cc1ccccc1N1CCN(S(=O)(=O)c2ccc3oc(=O)ccc3c2)CC1	17	-8	-27	0	157	10
O=C(NC(=S)Nc1cccc(O)c1)C1CCCCC1	11	62*	x	0	284	x
Nc1c(C(=O)NC2CC2)c2nc3ccccc3nc2n1-c1ccc2c(c1)OCO2	5	9	-18	1	198	16
COCCn1c(-c2ccc(OC)cc2)nc2ccccc21	12	-4	8	-3	313	9
SMILES	MC4R antagonist	Exocytosis inh	EP2 mod	MC4R ag barr	T cell modulator	PGE2 EP2 inh
Cc1ccc(F)cc1NC(=O)CCNC(=O)c1ccc([N+](=O)[O-])cc1	-4	u	x	1	276	x
COc1ccc(Br)cc1CNC(=O)C1CCN(S(=O)(=O)N2CCCCC2)CC1	2	9	12	1	202	7
CCCn1c(=O)[nH]c(=O)c2c(C(F)(F)F)cc(-c3ccc(C)cc3)nc21	2	-5	40	-2	210	9
FC(F)(F)c1cccc(Sc2cc(C(F)(F)F)nc(-c3ccccn3)n2)c1	12	-2	-3	9.1*	435	1
CCC(CC)C(=O)Nc1cccc(/C(C)=N/NC(=O)c2c(Br)cnn2C)c1	4	-3	-1	-1	430	11
O=C1/C(=C/c2ccccc2[N+](=O)[O-])COc2ccccc21	7	84*	-25	-4	502	9
COc1ccc(CN(Cc2cn[nH]c2-c2ccccc2)CC2CCCO2)cc1OC (configuration not stated)	x	x	3	x	x	6
CCc1ccc(Nc2cnn(-c3nc4ccccc4s3)c(=O)c2Cl)cc1	20	40	-59	8.2*	256	9
COc1cccc(-c2cc(NC=O)c3ncc(-c4ccc(C(C)=O)cc4)n3c2)c1	2	u	x	8.4*	x	x
O=C(Nc1ccncc1)c1ccc2c(c1)C(=O)N(C1CCCCC1)C2=O	5	1	-10	6	271	46*
Cn1cc(C(C[N+](=O)[O-])c2ccccc2)c2ccccc21 (configuration not stated)	11	3	x	3	148	x
Cc1nnc2n(Cc3ccccc3)c(=O)c3c4c(sc3n12)COC(C(C)C)C4 (configuration not stated)	-2	16	64*	-1	287	13
COc1ccc(CN(C)C(=O)C(Cc2ccccc2)NC(=O)c2ccccc2)cc1F (configuration not stated)	7	-1	x	-1	x	x
Cc1ccccc1NNC(N)=S	2	2	6	0	95	3
CC(=O)N1CCOc2ccc(S(=O)(=O)N3C(C)CCCC3C)cc21 (configuration not stated)	4	-1	x	-3	320	x
CN(CCCC1CCCC1)C(=O)c1cc(COc2c(F)cccc2F)on1	-2	8	x	-1	223	x
CC(=O)n1cc(C(C[N+](=O)[O-])SCCN)c2ccccc21 (configuration not stated)	-11	-1	-50	-2	506	50*
Cc1ccc(C(=O)/C=C/Nc2ccc3c(c2)OCO3)cc1	5	1	-3	12*	105	9
COc1ccc(/C=C/C(=O)c2cc(O)ccc2O)cc1	x	x	-49	x	x	50*
COc1ccc(NC(=O)C(NCC(C)C)c2ccccc2)cc1Cl (configuration not stated)	20	-2	23	0	122	9
